As a reminder, the Kd is the constant that tells how readily two partners part at equilibrium. What is called IC50 is the midpoint of a concentration-inhibition curve. As a reminder, the solubility is the dissolved amount per volume that the medium holds. Read a high solubility as much dissolved substance.

The source of these data is ChEMBL document CHEMBL2380202, “Identification of substituted 2-thio-6-oxo-1,6-dihydropyrimidines as inhibitors of human lactate dehydrogenase” (Bioorg Med Chem Lett, 2013).

Data set [1] has as its target T1, L-lactate dehydrogenase A chain (Homo sapiens, UniProt P00338). In words: Binding affinity to human recombinant carboxy-terminal avi-tagged LDHA (1 to 331) expressed in Escherichia coli by surface plasmon resonance analysis presence of NADH. The gist of the method: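 SPR with NADH present; twofold dilution series of analyte injections; K_D obtained by fitting kinetics or the equilibrium dose response; arithmetic mean of 2 separate runs.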
For orientation: In SPR one partner is held on a chip, and binding of the other changes the refractive index at the surface.

In data set [2] the target is T1, L-lactate dehydrogenase A chain. As to the kind of experiment: Inhibition of human recombinant carboxy-terminal his-tagged LDHA (1 to 331) expressed in Escherichia coli using pyruvate as substrate after 10 mins by UV endpoint analysis.
Data set [3] has as its target L-lactate dehydrogenase B chain (Homo sapiens, UniProt P07195). In words: Inhibition of human recombinant carboxy-terminal his-tagged LDHB (1 to 333) expressed in insect cells using pyruvate as substrate after 10 mins by UV endpoint analysis.
Data set [4] in a line: Aqueous solubility of the compound in PBS buffer at pH 7.2 at 100 uM after 24 hrs. The class given is physicochemical. In short, it runs like this:
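Aqueous solubility estimated from a high-throughput assay; single determination (n = 1).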

Data set [5] has as its target L-lactate dehydrogenase (Homo sapiens) (UniProt V9HWB9). In words: Inhibition of LDH in human HCC1954 cells assessed as lactate accumulation up to 50 uM after 6 hrs. The class given is cell-based.
Data set [6] is described as follows: Clearance in human liver microsomes at 1 uM up to 60 mins. The data set is classed as ADME, Microsome. In short, it runs like this: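 Human liver microsome stability, single determination (n = 1); in vitro result extrapolated to in vivo clearance, classed stable below 6.2 and labile above 15.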
Background: Liver microsomes are vesicles of endoplasmic reticulum, rich in cytochrome P450 enzymes.

The target in data set [7] is T2, Malate dehydrogenase, mitochondrial (Homo sapiens, UniProt P40926).
T2 sequence (P40926 whole entry): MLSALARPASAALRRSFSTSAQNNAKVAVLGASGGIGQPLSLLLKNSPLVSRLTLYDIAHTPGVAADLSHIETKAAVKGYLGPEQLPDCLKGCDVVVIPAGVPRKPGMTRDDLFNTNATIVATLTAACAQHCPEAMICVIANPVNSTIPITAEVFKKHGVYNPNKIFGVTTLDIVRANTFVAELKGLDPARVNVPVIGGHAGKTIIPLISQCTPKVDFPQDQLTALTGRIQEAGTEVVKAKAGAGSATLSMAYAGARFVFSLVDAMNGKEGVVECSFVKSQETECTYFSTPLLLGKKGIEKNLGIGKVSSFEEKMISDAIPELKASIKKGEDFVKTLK
In words: Inhibition of human recombinant carboxy-terminal his-tagged MDH-2 (20 to 338) expressed in Escherichia coli using oxaloacetic acid as substrate after 10 mins by UV endpoint analysis. The gist of the method:
(§1)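 Biochemical enzyme inhibition; reported as the arithmetic mean of 2 separate runs (n = 2).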

Data set [8] addresses T3, Malate dehydrogenase, cytoplasmic (Homo sapiens, UniProt P40925).
T3 sequence (P40925 whole entry): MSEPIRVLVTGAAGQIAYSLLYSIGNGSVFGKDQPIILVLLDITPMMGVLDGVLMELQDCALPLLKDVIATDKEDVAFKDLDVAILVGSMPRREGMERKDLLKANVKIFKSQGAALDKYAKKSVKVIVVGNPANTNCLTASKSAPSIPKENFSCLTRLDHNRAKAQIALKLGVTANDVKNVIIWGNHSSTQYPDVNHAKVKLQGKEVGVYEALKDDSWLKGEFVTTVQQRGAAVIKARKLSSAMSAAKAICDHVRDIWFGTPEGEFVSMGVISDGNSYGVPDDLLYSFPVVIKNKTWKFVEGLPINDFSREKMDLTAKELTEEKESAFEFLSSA
In words: Inhibition of human recombinant carboxy-terminal his-tagged MDH-1 (3 to 334) expressed in Escherichia coli using oxaloacetic acid as substrate after 10 mins by UV endpoint analysis. In short, it runs like this:
as §1

The target of data set [9] is T1, L-lactate dehydrogenase A chain. As to the kind of experiment: Binding affinity to human recombinant carboxy-terminal avi-tagged LDHA (1 to 331) expressed in Escherichia coli by surface plasmon resonance analysis absence of NADH. In short, it runs like this: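 SPR run without NADH; analyte injected as a twofold dilution series; K_D estimated relative to a control; mean of 2 separate runs.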

Data set [10] shares this target. As to the kind of experiment: Inhibition of human recombinant carboxy-terminal his-tagged LDHA (1 to 331) expressed in Escherichia coli using pyruvate as substrate after 10 mins by MS endpoint analysis. The gist of the method:
as §1

Converted amounts (≈) assume the structure as drawn. The source made the active and inactive calls. The calls are words filed in the database; no cut-off is given here.

L-lactate dehydrogenase B chain, sequence (P07195 whole entry): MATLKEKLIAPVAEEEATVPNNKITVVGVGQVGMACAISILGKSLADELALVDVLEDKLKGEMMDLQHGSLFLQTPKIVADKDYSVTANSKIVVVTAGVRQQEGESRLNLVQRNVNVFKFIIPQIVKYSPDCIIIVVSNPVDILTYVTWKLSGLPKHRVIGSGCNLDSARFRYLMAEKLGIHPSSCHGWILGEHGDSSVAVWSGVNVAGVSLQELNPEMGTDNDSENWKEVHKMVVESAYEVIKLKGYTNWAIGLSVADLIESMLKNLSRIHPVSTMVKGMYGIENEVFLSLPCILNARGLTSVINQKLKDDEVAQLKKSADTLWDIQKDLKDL

Turning to `CNS(=O)(=O)c1ccc(NC(=O)CSc2nc(-c3ccc(Cl)cc3)c(C#N)c(=O)[nH]2)cc1`, in data set [1], the Kd is 532 µM. For the same compound, the IC50 in [2] and in data set [3] was more than 100 µM in each case.

`N#Cc1c(-c2ccc(Cl)cc2)nc(SCC(=O)Nc2ccc(Cl)cc2)[nH]c1=O`: the Kd in data set [1] was found to be 570 µM. Moreover, the IC50 in data set [2] is 55.7 µM; in data set [3] it was more than 100 µM.

Regarding `Cc1ccc(NC(=O)CSc2nc(-c3ccc(Cl)cc3)c(C#N)c(=O)[nH]2)cc1Cl`, the Kd in [1] was found to be 466 µM. The IC50 in data set [2] worked out at 27.6 µM.

With `CC(Sc1nc(-c2ccc(Cl)cc2)c(C#N)c(=O)[nH]1)C(=O)Nc1ccc(S(N)(=O)=O)cc1` (racemic), the Kd in [1] came to 2.2 µM. In [4], this compound registered a solubility at 24 h, 100 µM of 58 µM (≈ 28.4 µg/mL). For the same compound, the inhibition entry in data set [5] was “inactive”. Also, the values for the concentration for half-maximal inhibition (IC50) in [2] and in data set [3] were 0.48 µM and 3 µM, respectively. Moreover, in data set [6], the CLhep predicted at 1 µM was 2.6 mL/min/kg.

Regarding `CC(Sc1ncc(C#N)c(=O)[nH]1)C(=O)Nc1ccc(S(N)(=O)=O)cc1` (racemic), the IC50 in data set [2] was 12.5 µM.

As to `CC(Sc1nc(-c2ccc(Cl)c(Cl)c2)c(C#N)c(=O)[nH]1)C(=O)Nc1ccc(S(N)(=O)=O)cc1` (racemic), in data set [1], the Kd was 5.1 µM. The solubility at 24 h, 100 µM in data set [4] was 30 µM (≈ 15.7 µg/mL). Further, the inhibition result in data set [5] was “inactive”. The values for the IC50 in [2] and in data set [3] were 0.75 µM and 3.7 µM, respectively. In data set [6], the CLhep predicted at 1 µM was 2.6 mL/min/kg.

Regarding `COc1ccccc1NC(=O)CSc1nc(-c2ccc(Cl)cc2)c(C#N)c(=O)[nH]1`, the Kd in data set [1] worked out at 1110 µM. For the same compound, in [2], the IC50 is more than 100 µM.

On to `CCC(Sc1nc(-c2cccc(OC)c2)c(C#N)c(=O)[nH]1)C(=O)Nc1ccc(S(N)(=O)=O)cc1` (racemic), for which the Kd in data set [1] came out at 8.9 µM. Besides, the IC50 in [2] is 7.4 µM; in data set [3], 7.7 µM. In addition, the CLhep predicted at 1 µM in data set [6] was 6.9 mL/min/kg.

On to `CC(C)c1ccc(NC(=O)CSc2nc(-c3ccc(Cl)cc3)c(C#N)c(=O)[nH]2)cc1`, for which, in data set [1], the Kd worked out at 552 µM. Besides, the IC50 in [2] was 22.6 µM.

`Cc1ccccc1NC(=O)CSc1nc(-c2ccc(Cl)cc2)c(C#N)c(=O)[nH]1`: the Kd in [1] was 1010 µM. Moreover, the IC50 in [2] is more than 100 µM.

As for `Cc1cccc(NC(=O)CSc2nc(-c3ccc(Cl)cc3)c(C#N)c(=O)[nH]2)c1C`, in data set [1], the Kd was determined as 1060 µM. Moreover, in [2], the IC50 was more than 100 µM.

Turning to `N#Cc1c(-c2ccc(Cl)cc2)nc(SCC(=O)Nc2ccc(S(N)(=O)=O)cc2)[nH]c1=O`, the Kd in [1] is 6.1 µM; in [9], 384 µM. For the same compound, the IC50 in data set [7] is more than 10 µM; in [2], 8.8 µM; in data set [8] it was more than 10 µM; in data set [10], 1.9 µM. In addition, in data set [6], the CLhep predicted at 1 µM is 5.3 mL/min/kg.

For `CC(Sc1nc(-c2ccccc2)cc(=O)[nH]1)C(=O)Nc1ccc(S(N)(=O)=O)cc1` (racemic), the IC50 in data set [2] was more than 100 µM.

`CCC(Sc1nc(-c2ccc(Cl)cc2)c(C#N)c(=O)[nH]1)C(=O)Nc1ccc(S(N)(=O)=O)cc1` (racemic): the Kd in data set [1] was determined as 3 µM. The compound further returned a solubility at 24 h, 100 µM in [4] of 136 µM (≈ 68.5 µg/mL). Moreover, the IC50 was found to be 0.65 µM in data set [2] and 2.4 µM in [3]. The CLhep predicted at 1 µM in data set [6] was 2.8 mL/min/kg.

Turning to `CCc1ccccc1NC(=O)CSc1nc(-c2ccc(Cl)cc2)c(C#N)c(=O)[nH]1`, in data set [1], the Kd worked out at 1210 µM. In addition, the IC50 in data set [2] was more than 100 µM.

Take `COc1ccc(CNC(=O)c2cc(=O)c3c(O)cc(OCCc4ccc(NC(=O)C(=O)O)c(OC)c4)cc3o2)cc1`: the IC50 was 8.48 µM in data set [7] and 6.78 µM in data set [8].

On to `COc1cccc(-c2nc(SCC(=O)Nc3ccc(S(N)(=O)=O)cc3)[nH]c(=O)c2C#N)c1`, for which, in data set [1], the Kd amounted to 38.4 µM. Further, in data set [2], the concentration for half-maximal inhibition (IC50) came out at 42.4 µM.

Consider `N#Cc1c(-c2ccccc2)nc(SCC(=O)Nc2ccc(S(N)(=O)=O)cc2)[nH]c1=O`, for which the Kd in [1] was determined as 15.4 µM. In addition, the half-inhibitory concentration (IC50) in data set [2] came to 12.1 µM.

With `COc1ccc(NC(=O)CSc2nc(-c3ccc(Cl)cc3)c(C#N)c(=O)[nH]2)cc1Cl`, the Kd in data set [1] came out at 640 µM. In addition, the IC50 was 26.5 µM in [2] and more than 100 µM in [3].

With `Cc1ccc(NC(=O)CSc2nc(-c3ccc(Cl)cc3)c(C#N)c(=O)[nH]2)cc1C`, the Kd in [1] came out at 552 µM. The IC50 in [2] is 38.6 µM; in data set [3] it was more than 100 µM.

Turning to `N#Cc1c(-c2ccc(Cl)cc2)nc(SCC(=O)Nc2cccc(Cl)c2)[nH]c1=O`, the Kd in data set [1] came out at 386 µM. The IC50 was 55.8 µM in data set [2] and more than 100 µM in [3].

For the compound `Cc1c(Cl)cccc1NC(=O)CSc1nc(-c2ccc(Cl)cc2)c(C#N)c(=O)[nH]1`, the Kd in data set [1] is 462 µM. Moreover, the IC50 in data set [2] was 50.2 µM; in data set [3] it was more than 100 µM.

On to `N#Cc1c(-c2ccc(Cl)cc2)nc(SCC(=O)Nc2ccc(F)c(Cl)c2)[nH]c1=O`, for which, in data set [1], the Kd was 314 µM. In addition, the IC50 in data set [2] was 46.8 µM; in [3], more than 100 µM.

On to `NC(=O)C(=O)O` [OXAMATE], for which the IC50 in [3] came out at 33.8 µM.

Consider `CC(Sc1nc(-c2ccc(Cl)c(F)c2)c(C#N)c(=O)[nH]1)C(=O)Nc1ccc(S(N)(=O)=O)cc1` (racemic), for which the Kd in data set [1] was found to be 2.9 µM. In data set [4], this compound displayed a solubility at 24 h, 100 µM of 64 µM (≈ 32.5 µg/mL). Further, in [5], the inhibition result is “inactive”. Moreover, the figures for the IC50 in data set [2] and in data set [3] were 0.71 µM and 2.3 µM, respectively. The CLhep predicted at 1 µM in [6] was 3.4 mL/min/kg.
